Screening results from PubChem.
In the library only some 1.1% were active in any assay of this set; here they are far more common.
Hep lipid drop: hepatic lipid droplet formation modulation. inhibition, % at 6.5 µM. AML12 mouse hepatocytes, oleate lipid droplets, BODIPY imaging. AID 1656. actives 0.4% (n = 240,000);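 active = lipid droplet intensity inhibited by at least 50%, with more than 500 cells counted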
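Technique: fluorescence imaging, 20x objective, two fields per well / Assay system: AML12 hepatocytes (mouse) / Measure: % inhibition of lipid droplet signal / Doses: 6.5 µM single-point dosing / Incubation: overnight exposure / Reagent: 100 µM oleic acid challenge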
thrombin 1536: thrombin (human) inhibition; actives 0.26% (n = 220,000); AID 1046; inhibition, % at 5 µM; alpha-thrombin, Boc-VPR-AMC fluorogenic substrate cleavage;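 active = inhibition at or above 40%; inactive = inhibition below 40%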;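 also: 0% = enzyme with no compound and 100% = wells without enzyme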
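System: human alpha-thrombin protein; Compound dosing: one concentration per compound, 5 µM, with 0.2% DMSO; Timing: reaction at room temperature; Technique: AMC fluorescence, 355/460 nm; Controls: enzyme without compound as high, wells lacking enzyme as low.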
FXIIa inh 1536: blocks human coagulation factor XIIa protease activity. purified FXIIa, Boc-QGR-AMC fluorogenic substrate, 2 h. inhibition, % at 5 µM. P00748. actives 0.3% (n = 220,000); in the data active = inhibition above about 40%;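 also: 0% = enzyme with no compound and 100% = blank without enzyme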
Calb biofilm kill: mixtures killing C. albicans biofilm; C. albicans biofilm persisters + clotrimazole, fluorescence viability; primary screen in compound mixtures of four per well; inhibition, % at 7.6 µM; actives 0.02% (n = 120,000); AID 1242;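 active = inhibition above 30.3% in the primary screen of four-compound pools, then above 30% when the compound was retested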;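 also: compounds exposed to preformed 24 h biofilms for 48 h; 0% = untreated biofilm control and 100% = clotrimazole plus chlorhexidine kill blank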
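Test system: C. albicans CAF4-2 wild-type biofilms; buffer or medium: RPMI/MOPS medium, pH 7.0; schedule: 24 h biofilm formation, then 48 h compound exposure, 37 °C; detection: Alamar Blue fluorescence; measure: percent inhibition of biofilm viability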
KLK5 inh: blocks human kallikrein 5 protease activity; Q9Y337; actives 0.59% (n = 210,000); recombinant hK5, fluorogenic AMC substrate cleavage; inhibition, % at 5 µM;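 active = inhibition of 40% or more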;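 also: 0% = enzyme controls without compound and 100% = no-enzyme blanks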
FXIa inh 1536: blocks human coagulation factor XIa protease activity; P03951; purified FXIa, Boc-Glu-Ala-Arg-AMC fluorogenic substrate; inhibition, % at 5 µM; actives 0.14% (n = 220,000); AID 798;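 active = inhibition of at least 40%; inactive = inhibition below 40%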;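 also: fluorescence of freed AMC excited at 355 nm; 0% = enzyme without compound and 100% = no enzyme blank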
Target sequence (P03951 19-387 limits assumed): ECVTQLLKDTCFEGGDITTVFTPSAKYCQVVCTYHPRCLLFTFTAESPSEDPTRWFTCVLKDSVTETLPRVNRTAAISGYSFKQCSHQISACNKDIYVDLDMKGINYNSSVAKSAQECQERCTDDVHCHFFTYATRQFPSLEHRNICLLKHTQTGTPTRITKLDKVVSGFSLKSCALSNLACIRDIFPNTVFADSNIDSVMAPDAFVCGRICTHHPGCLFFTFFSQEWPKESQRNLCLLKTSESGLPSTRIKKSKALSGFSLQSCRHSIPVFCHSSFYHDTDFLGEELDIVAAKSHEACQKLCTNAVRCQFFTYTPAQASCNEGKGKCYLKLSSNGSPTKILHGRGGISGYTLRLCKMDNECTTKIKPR
Target sequence (P03951 388-625 limits assumed): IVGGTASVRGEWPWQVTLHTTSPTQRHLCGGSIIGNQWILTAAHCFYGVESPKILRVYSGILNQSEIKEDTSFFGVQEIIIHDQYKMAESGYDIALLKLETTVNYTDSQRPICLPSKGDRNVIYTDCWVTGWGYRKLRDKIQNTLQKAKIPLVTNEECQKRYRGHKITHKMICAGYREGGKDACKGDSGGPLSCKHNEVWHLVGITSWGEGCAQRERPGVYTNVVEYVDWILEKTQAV
Numbers without * were called inactive; x = no result given.

SMILES | Hep lipid drop | thrombin 1536 | FXIIa inh 1536 | Calb biofilm kill | KLK5 inh | FXIa inh 1536
COc1ccc(NC2CCCN(C(=O)CSc3ccncc3)C2)cc1 (stereo not drawn) | -15 | x | x | x | x | x
COc1ccc(C(=O)Nc2ccccc2C(=O)O)cc1Cl | 10 | 24 | 28 | 7 | 47* | 12
O=C(c1ccccc1F)c1cc2c(cc1[N+](=O)[O-])OCCO2 | -7 | -1 | -3 | 12 | -22 | 3
O=[N+]([O-])c1ccc(C2Nc3cccc4cccc(c34)N2)cc1 | -4 | 12 | 9 | 5 | 63* | 15
CC(NC(=S)NCCN1CCOCC1)C12CC3CC(CC(C3)C1)C2 (stereo not drawn) | 7 | 1 | 7 | 7 | 9 | 0
CCN(CC)c1ccc(S(=O)(=O)N2CCOCC2)cc1NC(=O)CN1CCN(Cc2ccccc2)CC1 | -20 | -1 | 17 | 22 | -2 | 0
CSc1c(CC(=O)NCCO)n(C)c2ccccc12 | 2 | 13 | 18 | x | 51* | 3
CSCc1nc2scc(-c3ccccc3)c2c(=O)[nH]1 | 6 | 41* | 29 | 6 | 11 | 28
O=C(Nc1ncc(Cc2ccccc2)s1)c1cccs1 | x | 0 | 42* | x | -15 | 34
COc1ccc(S(=O)(=O)Nc2ccc(CC#N)cc2)cc1 | 6 | 15 | 34 | x | 43* | 7
COc1cc2ncnc(NCc3ccccc3C)c2cc1OC | 46 | -2 | 5 | x | -26 | -8
C=CCN1C(=O)C(=O)N(Cc2nc3ccccc3s2)C1=O | -2 | x | x | x | x | x
CCOc1c(Br)cc(CNc2ncn[nH]2)cc1OC | -2 | 0 | 16 | x | -25 | 12
Cc1ccc(C(C)C)c(OCc2nc(-c3nonc3N)no2)c1 | x | 10 | 22 | x | 54* | -1
O=C(OCCN1CCN(C2=NS(=O)(=O)c3ccccc32)CC1)c1ccccc1F | -1 | x | x | x | x | x
CC1CCN(c2nc3ccccc3nc2C(C#N)C(=O)OC2CCCCC2)CC1 (stereo not drawn) | x | 4 | 13 | x | 1 | 7
COc1ccc(C2c3cc(OC)c(OC)cc3CCN2S(C)(=O)=O)cc1OC (stereo not drawn) | 17 | 29 | 46* | 7 | 11 | 25
CSc1ccc(NC(=O)Nc2cc(C)ccn2)cc1 | 3 | -6 | 4 | 6 | -2 | 1
CNC(=O)COC(=O)c1cc(-c2ccco2)nc2ccccc12 | 0 | 16 | 51* | 1 | 28 | 32
Cc1ccc2cc([N+](=O)[O-])ccc2n1 | -4 | -1 | 3 | 17 | 3 | 1
COc1ccc(/C=C(\C#N)c2n[nH]c(Cn3cncn3)n2)cc1 | 34 | 4 | 48* | 7 | 21 | 12
CC(=O)c1ccc(OCC(=O)Nc2ccccc2N2CCCC2)cc1 | -5 | x | x | x | x | x
NS(=O)(=O)c1ccc(NC(=O)c2cc(-c3cc(Cl)ccc3O)n[nH]2)cc1 | 0 | x | x | x | x | x
COC(=O)c1cccc(NS(=O)(=O)c2ccc(OC)c(OC)c2)c1C | 7 | 2 | 50* | x | 10 | 0
O=[N+]([O-])c1cccc(C2Nc3cccc4cccc(c34)N2)c1 | -6 | -2 | 8 | 24 | -21 | 6
SMILES | Hep lipid drop | thrombin 1536 | FXIIa inh 1536 | Calb biofilm kill | KLK5 inh | FXIa inh 1536
CCc1csc(CNC(=O)C2CCC(=O)N(Cc3cccc(F)c3)C2)n1 (stereo not drawn) | -10 | x | x | x | x | x
CNC(=S)N/N=C(\C)c1ccc(C(C)(C)C)cc1 | -1 | 7 | 19 | 10 | 49* | 7
COc1ccc(C(O)(c2ccccc2OC)C(CN2CCOCC2)c2ccccc2)cc1 (stereo not drawn) | 5 | -6 | 4 | 10 | -3 | -4
Oc1ccc(/C=N/Nc2nc(-c3cccnc3)nc3ccccc23)c(O)c1 | -3 | 7 | 25 | 14 | 40 | 42*
COC(=O)C(C)Sc1nc2ccsc2c(=O)n1Cc1ccccc1 (stereo not drawn) | -2 | x | x | x | x | x
COc1ccc2ncc(OC(C)=O)cc2c1 | -25 | 40* | 15 | 8 | -21 | 8
CCN(CC(=O)NCc1ccc(F)cc1)C(=O)c1ccc(COc2ccccc2)cc1 | 29 | x | x | x | x | x
Cn1c(=O)c2c(nc(N/N=C/c3cccs3)n2C)n(C)c1=O | 11 | -4 | 9 | 13 | -7 | 4
O=C(COc1ccc(Cl)cc1)NCc1ccc(F)cc1 | 0 | x | x | x | x | x
Cc1cc2c(NC(=O)Nc3ccc(C(C)(C)C)cc3)cccc2nn1 | -5 | -4 | 2 | 16 | 5 | 6
CC(NC(=O)CN(C1CCCCC1)S(C)(=O)=O)c1ccccc1 (stereo not drawn) | -27 | 61* | 18 | 9 | 36 | 18
CN(CCc1ccccn1)C(=O)CCC1CCCN(C(=O)c2cccc(N(C)C)c2)C1 (stereo not drawn) | 7 | x | x | x | x | x
Cc1ccc(C(=O)n2c(-c3ccccc3)cnc2SCC(=O)Nc2ccccc2)cc1 | -2 | 16 | 19 | 15 | 4 | 18
Cc1onc(-c2ccccc2)c1C(=O)Nc1ccc(S(=O)(=O)N2CCOCC2)cc1 | -9 | x | x | x | x | x
Cc1occc1C(=O)Nc1cccnc1 | -1 | 10 | 5 | x | 78* | 3
COc1ccc(C2=NCCn3cccc32)c(OC)c1 | 0 | 12 | 10 | 12 | 41* | 2
COC(=O)c1ccccc1NC(=O)Oc1ccc(C(C)C)cc1 | x | 21 | 13 | x | 52* | 9
CC(=O)N1CCN(C2=NC(=O)C(=C3CCCCC3)S2)CC1 | 11 | -1 | 6 | 13 | -6 | 1
CN(C)c1ccc(C(=S)N2CCN(c3ccc([N+](=O)[O-])cc3)CC2)cc1 | 14 | 13 | 49* | 7 | 31 | 52*
COc1ncnc(OC)c1S(=O)(=O)Nc1ccc(C(F)(F)F)cc1 | -18 | x | x | x | x | x
COc1ccc(S(=O)(=O)n2nc(-c3ccc(Cl)cc3)cc2N)cc1OC | x | 4 | 7 | x | 48* | -4
CCCOc1ccc(C(=O)Nc2nc(C)c(Cc3ccc4c(c3)OCO4)s2)cc1 | 41 | -6 | -2 | 15 | -24 | -10
CC(O)C(=O)N/N=C/c1cccc2ccccc12 (stereo not drawn) | -10 | 48* | 13 | 14 | 41* | 6
NS(=O)(=O)c1ccc(NC(=O)Nc2ccc(Cl)cc2)cc1 | 6 | -1 | 6 | 14 | 44* | 0
O=C(NN=C1CCCCCC1)c1cn(-c2ccccc2)nc1-c1ccccc1 | x | 100* | 16 | 8 | 28 | 14
